In the library only some 3.2% were active in any assay of this set; here they are far more common.
S100A4 MyoIIA – blocks human S100A4 binding to myosin IIA peptide; P26447; S100A4/TAMRA-MyoIIA peptide fluorescence polarization; inhibition, % at 10.7 µM; 360,000 compounds, 0.14% hits; AID 652163;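 active means mean inhibition of at least 70% across replicates, with every replicate also reaching that level; inconclusive means mean inhibition reaches 70% but some replicates fall short; inactive means mean inhibition below 70%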
Target sequence (P26447 whole entry, looked up): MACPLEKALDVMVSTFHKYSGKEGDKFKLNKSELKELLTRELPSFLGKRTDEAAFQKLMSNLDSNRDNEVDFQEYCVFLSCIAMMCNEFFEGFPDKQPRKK
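incubation = readout 5 min after mixing, signal stable up to 60 min | system = S100A4 monomer protein | buffer or medium = HEPES pH 7.2 with CaCl2, KCl, NaCl, DTT, Triton | benchmarks = neutral control DMSO, positive control TFP | also added = fluorescent myosin IIA peptide, 5 nM | compound dosing = one concentration per compound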
AF4-AF9 inh – inhibitors of human MLL-AF4/AF9 interaction; AlphaScreen, biotin-AF4 peptide binding to FLAG-AF9; 350,000 compounds, 0.47% hits; P42568; inhibition, % at 10 µM;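 active means every replicate reaching a set inhibition limit, whatever the replicate mean, cut at about 25% in these data; inconclusive means mean inhibition reaches that limit but some replicates miss it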
Target sequence (P42568 whole entry, looked up): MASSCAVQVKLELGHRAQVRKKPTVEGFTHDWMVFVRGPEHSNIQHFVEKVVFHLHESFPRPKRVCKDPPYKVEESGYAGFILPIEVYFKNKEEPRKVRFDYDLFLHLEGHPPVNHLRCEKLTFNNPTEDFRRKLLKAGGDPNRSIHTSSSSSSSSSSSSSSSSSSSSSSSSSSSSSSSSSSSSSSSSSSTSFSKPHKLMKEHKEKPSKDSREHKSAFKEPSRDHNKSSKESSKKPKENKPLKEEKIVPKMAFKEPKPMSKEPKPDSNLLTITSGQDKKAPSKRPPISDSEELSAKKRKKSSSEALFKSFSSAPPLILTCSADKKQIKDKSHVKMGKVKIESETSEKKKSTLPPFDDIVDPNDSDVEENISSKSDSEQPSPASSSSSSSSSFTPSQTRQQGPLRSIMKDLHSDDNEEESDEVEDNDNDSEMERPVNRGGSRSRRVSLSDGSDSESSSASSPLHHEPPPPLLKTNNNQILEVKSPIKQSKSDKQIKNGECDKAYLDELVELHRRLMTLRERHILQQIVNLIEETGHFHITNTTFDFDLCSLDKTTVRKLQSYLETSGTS
PfHsp90 set2 – inhibits growth of yeast expressing Plasmodium falciparum Hsp90. S. cerevisiae expressing PfHsp90, BacTiter-Glo ATP, 48 h; yeast lacking PDR1 and PDR3 efflux regulators. inhibition, % at 9.4 µM. 310,000 compounds, 0.32% hits. AID 504621;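 active means every replicate shows inhibition above about 80%, whatever the replicate mean, limit read from the data; inconclusive means mean inhibition reaches the set limit but some replicate falls short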
DENV2 CPE – DENV2-induced cell death inhibition. 350,000 compounds, 1.7% hits. CPE inhibition, % at 9.99 µM. DENV2-infected cells, cytopathic effect rescue, plate reader; in the data active means CPE inhibition above about 20%, passing the limit was not always enough; inconclusive means no clear call, values can overlap the other calls; tested in BHK-21 cells
Cneo AK release – causes C. neoformans cell lysis. adenylate kinase release luminescence, 4 h; normalised: neutral wells 0, clomiphene wells 100. lysis activity, % at 15 µM. 360,000 compounds, 0.2% hits. AID 651654;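 active means mean lysis activity across replicates of at least 80%, whatever share of replicates individually reach that level; inactive means mean lysis activity below 80%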
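Material: C. neoformans cells; Schedule: 4 h static compound exposure, 37 °C, read 1 h post-reagent; Measured by: adenylate kinase release luminescence; Read-out: signal increase indicating cell lysis; Controls: Clomiphene as positive lysis control.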
Ecoli rRNA inh – selective bacterial rRNA inhibition in E. coli; E. coli WT GFP vs humanized-ribosome RFP mutants, fluorescence, 24 h; stronger effect = lower value; DMSO median 0, no signal -100; GFP signal change (wild-type ribosome), % (test concentration not listed); 350,000 compounds, 1.6% hits;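 active means significant combined selectivity score with lowered wild-type GFP, culture density cut under 30%, mutant RFP and density less affected; inactive means any of these conditions unmet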
Each line names hits and unclear results; the compound was inactive in the other large screens.

C[C@@H]1CN([C@H](C)CO)C(=O)c2cc(-c3ccccc3F)cnc2O[C@@H]1CN(C)C(=O)C1CCC1	none (no result: PfHsp90 set2)
COc1ccc2c3c([nH]c2c1)[C@H](CO)N(CC1CC1)CC31CN(C(=O)C2CCOCC2)C1	none (no result: PfHsp90 set2, Cneo AK release)
CC(C)NC(=O)Nc1ccc2c(c1)C(=O)N([C@@H](C)CO)C[C@H](C)[C@H](CN(C)C(=O)Nc1ccc3c(c1)OCO3)O2	DENV2 CPE 87 (no result: PfHsp90 set2)
CO[C@H]1CC[C@H]2CCOc3c(C#N)cccc3C(=O)N(C)C[C@H](c3ccccc3)CC(=O)N(C)C[C@@H]1O2	none (no result: PfHsp90 set2)
COc1ccc2c3c([nH]c2c1)[C@H](CO)N(C(=O)NC(C)C)CC31CN(C(=O)C2CCCCC2)C1	DENV2 CPE inconclusive (no result: PfHsp90 set2, Cneo AK release)
Cn1cnc(S(=O)(=O)N[C@H]2CC[C@H](CC(=O)NCC3CCCCC3)O[C@H]2CO)c1	DENV2 CPE 80 (no result: PfHsp90 set2)
CCN(CC)C(=O)Oc1nnc(SC(C)C)n1-c1ccc(Cl)c(Cl)c1	none
CCOCCCNC(=O)Cn1nc(-c2ccccc2)ccc1=O	AF4-AF9 inh 51
COCCNc1ncnc2c1ncn2[C@H]1CN(Cc2ccc(F)cc2)C[C@@H](CO)O1	DENV2 CPE 40 (no result: PfHsp90 set2, Ecoli rRNA inh)
CO[C@H]1CN(C)C(=O)c2ccc(NC(=O)NC(C)C)cc2OC[C@H](C)N(S(C)(=O)=O)C[C@@H]1C	none (no result: S100A4 MyoIIA, AF4-AF9 inh, PfHsp90 set2, DENV2 CPE, Cneo AK release)
COc1ccc(F)cc1C(=O)C1CCCN(Cc2cn(C)c3ccccc23)C1 (configuration not stated)	Ecoli rRNA inh -31
CC(=O)c1sc(NC(=O)C2(F)C(F)(F)C(F)(F)C(F)(F)C(F)(F)C2(F)F)nc1C	Cneo AK release 136
CN(C)C(=O)C[C@H]1CC[C@@H](NC(=O)C2CCOCC2)[C@@H](CO)O1	none (no result: PfHsp90 set2)
COc1cc(/C=N/NS(=O)(=O)c2ccc(C)c([N+](=O)[O-])c2)cc([N+](=O)[O-])c1O	none
COC(=O)/C=C/c1ccc(-n2ccnc2)cc1	Ecoli rRNA inh -30 (no result: Cneo AK release)
C[C@@H]1CCCCO[C@@H](CN(C)S(=O)(=O)c2ccccc2)[C@H](C)CN([C@H](C)CO)C(=O)c2cc(NC(=O)c3ccccc3)ccc2O1	none (no result: PfHsp90 set2)
N#C[C@@H]1N[C@@H](CO)[C@H]1c1ccc(C#CC2CCCC2)cc1	DENV2 CPE 20.6 (no result: PfHsp90 set2)
CCCCc1c(O)nc(SCC(=O)c2ccccc2)n(-c2ccccc2)c1=O	Ecoli rRNA inh -18
Cc1cccc(S(=O)(=O)N2CCCCN3[C@@H](CO)[C@H](c4ccc(C#CC(C)C)cc4)[C@@H]3C2)c1	Ecoli rRNA inh -42 (no result: PfHsp90 set2)
Cn1c(N)c(C(=O)COC(=O)CCc2nc3ccccc3s2)c(=O)n(C)c1=O	none
COc1ccccc1Cc1c(-c2ccc(F)cc2)nc2c(C)cc(Br)cn12	Ecoli rRNA inh -32 (no result: PfHsp90 set2)
CNC[C@@H]1Oc2ncc(-c3ccccc3)cc2C(=O)N([C@H](C)CO)C[C@@H]1C	none (no result: PfHsp90 set2)
C[C@@H](O)C#Cc1cnc2c(c1)C(=O)N([C@@H](C)CO)C[C@H](C)[C@H](CN(C)Cc1ccccn1)O2	none (no result: PfHsp90 set2)
C[C@@H]1CN([C@H](C)CO)S(=O)(=O)c2ccc(C#CC3CCCC3)cc2O[C@H]1CN(C)C	DENV2 CPE 61 (no result: PfHsp90 set2)
CC(=O)Nc1ccc(NC(=S)NC(=O)C2CC2)cc1	none
COc1ccccc1-c1ccc2n(c1=O)C[C@H]1[C@H](CO)[C@@H](C(=O)NC3CCC3)N(C(=O)NC(C)C)[C@@H]21	none (no result: PfHsp90 set2)
COc1ccc2oc(C(=O)NCC3CCCO3)c(C)c2c1 (configuration not stated)	none
CCOC(=O)c1[nH]c2ccccc2c1NC(=O)c1ccc2c(c1)OCO2	DENV2 CPE 40
CC(C)NC(=O)N(C)C[C@@H]1OCCCC[C@@H](C)Oc2ccc(NS(=O)(=O)c3ccc(Cl)cc3)cc2C(=O)N([C@@H](C)CO)C[C@@H]1C	none (no result: PfHsp90 set2)
CCCCc1nn(-c2cc(Cl)ccc2OC)c2c1C(=O)CC(C)(C)C2	DENV2 CPE 43
CC1CN(C(=O)COC(=O)c2cccc(S(=O)(=O)N3CCc4ccccc43)c2)CC(C)O1 (configuration not stated)	none
CO[C@H](CN(C)S(=O)(=O)c1ccc(F)cc1)[C@@H](C)CN([C@H](C)CO)S(=O)(=O)c1cccc(Cl)c1	none (no result: PfHsp90 set2)
CN(Cc1ccccc1)S(=O)(=O)c1ccc(Cl)c(C(=O)OCC(=O)NC2CCS(=O)(=O)C2)c1 (configuration not stated)	DENV2 CPE 32.3
O=C(/C=C/c1ccc([N+](=O)[O-])cc1)c1ccccc(=O)c1O	PfHsp90 set2 123, DENV2 CPE inconclusive, Ecoli rRNA inh -14 (no result: Cneo AK release)
Cc1ccc(NC(=S)NC(=O)C2CCCC2)cc1C	none
C[C@@H]1CN([C@@H](C)CO)S(=O)(=O)c2ccc(C3=CCCC3)cc2O[C@@H]1CN(C)C(=O)c1ccccn1	none (no result: PfHsp90 set2)
CN(C)C(=O)C[C@@H]1CC[C@@H](NC(=O)c2ccc(F)cc2)[C@H](CO)O1	DENV2 CPE 45 (no result: PfHsp90 set2)
CCOC(=O)c1c(C)n(-c2ccc(C)cc2)c2ccc(OCC(O)CN3CCN(C)CC3)cc12 (configuration not stated)	AF4-AF9 inh 41 (no result: Cneo AK release)
CCC(=O)Nc1ccc2c(c1)OC[C@@H](C)NC[C@H](C)[C@@H](OC)CN(C)C2=O	DENV2 CPE 27.7 (no result: PfHsp90 set2)
CCOC(=O)C1CCCN(Cc2ccc(-c3ccccc3)cc2)C1 (configuration not stated)	Ecoli rRNA inh -25
CCOc1ccccc1N/C(=C(/C(Cl)=C(Cl)Cl)[N+](=O)[O-])n1cncn1	Ecoli rRNA inh -25 (no result: DENV2 CPE)
N#Cc1cc(C(=O)c2cc(F)ccc2O)cn(Cc2ccccc2)c1=O	Ecoli rRNA inh -24 (no result: Cneo AK release)
C[C@H](CO)N1C[C@H](C)[C@H](CN(C)CC2CC2)Oc2cc(/C=C/c3ccccc3)ccc2S1(=O)=O	AF4-AF9 inh 26 (no result: PfHsp90 set2, Ecoli rRNA inh)

Screening results from PubChem BioAssay.
